These results are taken from ChEMBL document CHEMBL1132176, “Novel A,B,E-ring-modified camptothecins displaying high lipophilicity and markedly improved human blood stabilities” (J Med Chem, 1999).

A short description of data set [1]: Stability parameter for the compound in mouse blood after 3h. It counts as ADME. Particulars: read-out: Lactone. The method in brief: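 Drug was incubated in mouse blood at pH 7.4 and 37 °C for 3 h. Blood was kept at 5 °C after drawing and before the start. The percent lactone remaining was measured by HPLC.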
Data set [2] is described as follows: Equilibrium association (binding) constant interacting with Unilamellar Vesicles of negatively charged DMPG in PBS buffer at pH 7.4 and 37 C. It is filed as ADME. The method in brief:
(§1)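 Fluorescence anisotropy titration of 1 μM drug (lactone form) with small unilamellar vesicles, in PBS at pH 7.4 and 37 °C. Anisotropy was read about 1 min after adding drug at each lipid concentration to limit lactone hydrolysis. Adsorption isotherms were constructed, and K was taken from the slopes of double-reciprocal plots, with 10% uncertainty.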

Data set [3] is described as follows: Stability parameter for the compound in human blood after 3h. It counts as ADME. Particulars: read-out: Lactone.
The nature of data set [4]: Equilibrium association (binding) constant interacting with Unilamellar Vesicles of electroneutral DMPC in PBSbuffer at pH 7.4 and 37 C. It is filed as ADME. The method in brief:
as §1

Data set [5] is described as follows: Stability parameter for the compound at a concentration of 1 uM in plasma after 3h. It is filed as ADME, cell-free. Particulars: read-out: Lactone. The gist of the method: (§2)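 Lactone-to-carboxylate hydrolysis followed by HPLC; drug at 1 μM incubated at 37 °C for 3 h in human whole blood, plasma, or PBS (pH 7.4) with or without physiologically relevant levels of HSA or albumin-free RBCs ((5 ± 1) × 10^6 cell/μL). Plasma continuously aerated with blood gas to hold pH 7.5 ± 0.1. Blood kept at 5 °C before start. Value is % lactone remaining.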

The nature of data set [6]: Stability parameter for the compound at a concentration of 1 uM in human serum albumin(HSA) after 3h. It counts as ADME. Particulars: read-out: Lactone. The method in brief:
as §2

Data set [7] is described as follows: Stability parameter for the compound at a concentration of 1 uM in whole human blood after 3h. It is filed as ADME. Particulars: read-out: Lactone. The method in brief:
as §2

A short description of data set [8]: Stability parameter for the compound at a concentration of 1 uM in red blood cells(RBC) after 3h. It counts as ADME, cell-based. Particulars: read-out: Lactone. The method in brief:
as §2

Data set [9] is described as follows: Stability parameter for the compound at a concentration of 1 uM in phosphate-buffered saline(PBS, pH 7.4) after 3h. Particulars: read-out: Lactone. It is filed as physicochemical. The gist of the method: as §2

For `CC[C@@]1(O)C(=O)OCc2c1cc1n(c2=O)Cc2cc3ccccc3nc2-1` [CAMPTOTHECIN], the remaining at 3 h in data set [1] was 20%; in data set [3] it was 7%. For the same compound, the “K DMPG” value in [2] is 100 M⁻¹. Besides, the “K DMPC” value in [4] came out at 100 M⁻¹.
As to `CCC1(O)CC(=O)OCc2c1cc1n(c2=O)Cc2c-1nc1ccccc1c2[Si](C)(C)C(C)(C)C` (stereo unspecified), the values for the remaining at 3 h in [1] and in data set [3] were 80% and 87%, respectively. Also, the “K DMPG” value in data set [2] was 19000 M⁻¹. Besides, the remaining at 3 h, 1 µM came out at 85% in data set [5]; 88.1% in data set [6]; 86.6% in data set [7]; 92% in data set [8]; 84.9% in data set [9]. Also, in [4], the “K DMPC” value was 14000 M⁻¹.
Turning to `CCC(O)(CC(=O)O)c1cc2n(c(=O)c1CO)Cc1c-2nc2ccc(O)cc2c1[Si](C)(C)C(C)(C)C` (stereo unspecified), the “K DMPG” value in data set [2] came to 100 M⁻¹. In [4], the “K DMPC” value is 700 M⁻¹.
Take `CCC1(O)CC(=O)OCc2c1cc1n(c2=O)Cc2c-1nc1ccc(O)cc1c2[Si](C)(C)C(C)(C)C` (stereo unspecified): the remaining at 3 h turned out to be 70% in [1] and 85% in [3]. In addition, the “K DMPG” value in [2] was found to be 4000 M⁻¹. In addition, the remaining at 3 h, 1 µM turned out to be 61.5% in data set [5]; 82.9% in data set [6]; 84.9% in data set [7]; 88.5% in data set [8]; 83.1% in data set [9]. In addition, the “K DMPC” value in data set [4] stood at 8000 M⁻¹.
Take `CCC1(O)CC(=O)OCc2c1cc1n(c2=O)Cc2c-1nc1ccc(N)cc1c2[Si](C)(C)C` (stereo unspecified): the remaining at 3 h came out at 72% in [1] and 56% in data set [3]. Moreover, the “K DMPG” value in data set [2] was 800 M⁻¹. The remaining at 3 h, 1 µM in data set [5] was determined as 40.3%; in [6], 81.4%; in [7], 56.4%; in [8], 84.8%; in data set [9], 82.8%. Besides, in data set [4], the “K DMPC” value is 1400 M⁻¹.
For the compound `CCC(O)(CC(=O)O)c1cc2n(c(=O)c1CO)Cc1c-2nc2ccc(N)cc2c1[Si](C)(C)C(C)(C)C` (stereo unspecified), the “K DMPG” value in data set [2] came out at 80 M⁻¹. In data set [4], the “K DMPC” value turned out to be 800 M⁻¹.
The corresponding values for `CC[C@@]1(O)C(=O)OCc2c1cc1n(c2=O)Cc2cc3c(CN(C)C)c(O)ccc3nc2-1` [TOPOTECAN] are 50 M⁻¹ and 10 M⁻¹.
`CCC1(O)CC(=O)OCc2c1cc1n(c2=O)Cc2c-1nc1ccc(N)cc1c2[Si](C)(C)C(C)(C)C` (stereo unspecified): the figures for the remaining at 3 h in data set [1] and in data set [3] were 61% and 85%, respectively. Also, the “K DMPG” value in [2] is 9000 M⁻¹. For the same compound, the remaining at 3 h, 1 µM in data set [5] turned out to be 71.1%; in [6], 86.8%; in data set [7], 85.2%; in data set [8] it was 85.5%; in data set [9] it was 83.7%. For the same compound, the “K DMPC” value in data set [4] came out at 9000 M⁻¹.
